Data taken from PMC11335262 (Cellular and Molecular Life Sciences: CMLS, 2024).

Tests used:
[1] = test system: α9E72Qα10; assay: ACh-evoked currents, two-electrode voltage-clamp in X. laevis oocytes; format: cell-based, rat; conditions: 1 mM ACh; α9E72Qα10 mutant receptor
How it was run: (§1)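 Rat subunit cRNAs (0.01–1.0 ng in 50 nl water, 1:1 molar ratio when co-injected) were injected into stage V–VI X. laevis oocytes kept in Barth's solution at 18 °C. Oocytes were preloaded 3 h with 100 µM BAPTA-AM.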

[2] = target: α9α10 nAChR (Rattus norvegicus, UniProt P43144+Q9JLB5); conditions: prolonged ACh application; cited from earlier work
[3] = target: α9α10^α9TM2TM3loop (Rattus norvegicus, UniProt P43144+Q9JLB5, A292S/P291A/S288I/S294N); assay: ACh-evoked currents, two-electrode voltage-clamp in X. laevis oocytes; format: cell-based; conditions: prolonged (1 min) ACh application
[4] = test system: α9E202Qα10; assay: ACh-evoked currents, two-electrode voltage-clamp in X. laevis oocytes; format: cell-based, rat; conditions: 1 mM ACh; α9E202Qα10 mutant receptor
How it was run: as §1

[5] = test system: α9^α10TM2TM3loop; assay: as above; format: cell-based, rat; conditions: 1 mM ACh; α9^α10TM2TM3loop injected alone or co-injected with α9
How it was run: as §1

[6] = test system: homomeric α9 nAChR; conditions: cited from earlier work

Chain of α9α10 nAChR (P43144 26-479): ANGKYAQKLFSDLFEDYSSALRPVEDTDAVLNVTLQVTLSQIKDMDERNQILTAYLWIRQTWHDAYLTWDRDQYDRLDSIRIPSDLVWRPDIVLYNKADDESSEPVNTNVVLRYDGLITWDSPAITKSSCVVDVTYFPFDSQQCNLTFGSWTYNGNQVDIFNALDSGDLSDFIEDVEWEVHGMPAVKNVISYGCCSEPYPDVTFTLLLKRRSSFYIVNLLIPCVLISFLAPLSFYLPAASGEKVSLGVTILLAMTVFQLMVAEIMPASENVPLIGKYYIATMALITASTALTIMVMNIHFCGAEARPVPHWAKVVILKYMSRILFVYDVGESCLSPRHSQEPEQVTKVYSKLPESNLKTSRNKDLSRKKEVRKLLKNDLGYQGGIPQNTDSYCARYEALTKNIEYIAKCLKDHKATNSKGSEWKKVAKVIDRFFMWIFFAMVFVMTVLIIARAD
Chain of α9α10 nAChR (Q9JLB5 25-447): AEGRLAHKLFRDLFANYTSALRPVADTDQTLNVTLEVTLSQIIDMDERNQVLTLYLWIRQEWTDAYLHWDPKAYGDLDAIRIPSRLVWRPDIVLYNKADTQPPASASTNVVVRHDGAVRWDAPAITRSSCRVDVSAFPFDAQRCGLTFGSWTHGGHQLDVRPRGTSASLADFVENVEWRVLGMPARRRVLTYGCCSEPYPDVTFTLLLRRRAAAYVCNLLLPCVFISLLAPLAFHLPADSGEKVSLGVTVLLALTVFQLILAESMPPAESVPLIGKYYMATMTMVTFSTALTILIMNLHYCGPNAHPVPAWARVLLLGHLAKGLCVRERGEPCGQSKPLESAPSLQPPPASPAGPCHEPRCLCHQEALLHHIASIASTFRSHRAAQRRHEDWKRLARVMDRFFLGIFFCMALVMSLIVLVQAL
Chain of α9α10^α9TM2TM3loop (P43144 26-479, stated change not applied): as the sequence (P43144 26-479) above
Chain of α9α10^α9TM2TM3loop (Q9JLB5 25-447 S288I/P291A/A292S/S294N): as the sequence (Q9JLB5 25-447) above, with S264I, P267A, A268S, S270N counted along it

SMILES: CC(=O)OCC[N+](C)(C)C [ACh, Acetylcholine]
- response to ACh (in words) [1]: failed to respond
- remaining current after 20 s of the peak response to ACh [2]: 57.1 ± 4.3%
- remaining current after 20 s of the peak response to ACh [3]: 61.9 ± 4.6%
- response to ACh (in words) [4]: failed to respond
- response to ACh (in words) [5]: did not render functional receptors
- maximal amplitude of responses ([6]; 100 µM ACh, absence of extracellular Ca^2+): 182 ± 20 nA
- EC50 ([6]; ACh concentration-response, ref 45 (Verbitsky et al. 2000)): 11.4 ± 0.8 µM
- remaining current after 20 s of the peak response to ACh ([6]; prolonged application of a high ACh concentration): 94.9 ± 1.6%
